ChEMBL document CHEMBL2331331 (J Med Chem, 2013)

Key:
[1] = biological target: Vascular endothelial growth factor receptor 2 (Danio rerio, UniProt Q5GIT4); experiment: Inhibition of VEGFR2 in transgenic zebrafish embryo assessed as inhibition of intersegmental vessels formation measured 33 hrs post fertilization by fluorescence microscopic analysis
In short: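 FLK-1:EGFP transgenic zebrafish embryos, 10 per well, exposed at 28.5 °C from 15 to 31 hpf to compound in fish water at 1.25, 2.5 or 5 μM (diluted from a 10 mmol/L DMSO stock); 0.3% DMSO as vehicle control. Embryos were imaged at 33 hpf, and ISVs above the yolk extension were scored for length. n = 11, mean ± SD, ANOVA.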

[2] = tested on: HeLa; experiment: Cytotoxicity against human HeLa cells assessed as growth inhibition after 72 hrs by MTT assay; assay type: functional, cell-based
In short: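 MTT viability assay with serial inhibitor dilutions for 72 h at 37 °C, then MTT for 2–4 h and OD read at 570 nm. Leukemia lines were seeded at (1–4) × 10⁴ cells/well and lysed with 20% acidified SDS. Adherent lines were seeded at (2–5) × 10³ cells/well, dosed after 24 h and dissolved in DMSO. Triplicate; mean ± SD.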

[3] = biological target: Receptor-type tyrosine-protein kinase FLT3 (Homo sapiens, UniProt P36888, ITD); experiment: Binding affinity to FLT3-ITD mutant (unknown origin)
[4] = biological target: Vascular endothelial growth factor receptor 2 (Homo sapiens, UniProt P35968); experiment: Inhibition of VEGFR2 (unknown origin)
Vascular endothelial growth factor receptor 2 (Homo sapiens, UniProt P35968), sequence (P35968 whole entry): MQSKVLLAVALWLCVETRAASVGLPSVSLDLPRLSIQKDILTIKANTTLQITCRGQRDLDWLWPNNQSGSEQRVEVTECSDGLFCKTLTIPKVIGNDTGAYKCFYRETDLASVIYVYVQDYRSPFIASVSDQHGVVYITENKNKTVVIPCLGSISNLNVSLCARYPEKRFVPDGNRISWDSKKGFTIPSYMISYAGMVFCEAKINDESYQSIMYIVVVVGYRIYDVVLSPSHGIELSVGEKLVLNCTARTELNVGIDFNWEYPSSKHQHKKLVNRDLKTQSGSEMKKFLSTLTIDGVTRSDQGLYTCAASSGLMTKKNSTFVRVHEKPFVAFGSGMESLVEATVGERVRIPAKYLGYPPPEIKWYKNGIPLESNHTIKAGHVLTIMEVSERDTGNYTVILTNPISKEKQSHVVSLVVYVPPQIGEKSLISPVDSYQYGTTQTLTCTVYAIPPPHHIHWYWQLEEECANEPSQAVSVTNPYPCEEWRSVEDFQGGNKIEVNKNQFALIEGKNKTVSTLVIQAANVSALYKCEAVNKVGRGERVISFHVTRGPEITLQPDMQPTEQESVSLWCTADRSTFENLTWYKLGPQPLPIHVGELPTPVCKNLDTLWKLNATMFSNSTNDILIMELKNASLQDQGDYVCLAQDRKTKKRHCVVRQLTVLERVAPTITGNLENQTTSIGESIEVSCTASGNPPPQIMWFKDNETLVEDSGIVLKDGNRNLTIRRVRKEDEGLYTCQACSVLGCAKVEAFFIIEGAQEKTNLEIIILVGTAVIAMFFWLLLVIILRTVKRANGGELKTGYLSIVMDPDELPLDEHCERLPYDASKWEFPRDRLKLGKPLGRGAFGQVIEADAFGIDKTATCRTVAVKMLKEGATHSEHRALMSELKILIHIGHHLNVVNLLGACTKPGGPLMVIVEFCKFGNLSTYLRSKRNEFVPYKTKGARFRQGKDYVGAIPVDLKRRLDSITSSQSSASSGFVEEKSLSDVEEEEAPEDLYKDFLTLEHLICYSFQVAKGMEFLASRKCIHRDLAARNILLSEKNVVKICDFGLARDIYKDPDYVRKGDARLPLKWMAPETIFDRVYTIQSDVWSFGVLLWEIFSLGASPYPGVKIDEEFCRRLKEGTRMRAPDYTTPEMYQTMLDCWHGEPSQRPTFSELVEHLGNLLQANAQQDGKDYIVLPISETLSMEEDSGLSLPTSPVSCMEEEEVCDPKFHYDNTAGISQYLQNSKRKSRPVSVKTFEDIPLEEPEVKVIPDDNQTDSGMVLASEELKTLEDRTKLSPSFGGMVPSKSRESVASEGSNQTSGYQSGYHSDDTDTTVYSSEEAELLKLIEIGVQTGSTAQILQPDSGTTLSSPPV

[5] = biological target: T1, Receptor-type tyrosine-protein kinase FLT3 (Homo sapiens, UniProt P36888); experiment: Inhibition of FLT3 (unknown origin)
T1 sequence (P36888 whole entry): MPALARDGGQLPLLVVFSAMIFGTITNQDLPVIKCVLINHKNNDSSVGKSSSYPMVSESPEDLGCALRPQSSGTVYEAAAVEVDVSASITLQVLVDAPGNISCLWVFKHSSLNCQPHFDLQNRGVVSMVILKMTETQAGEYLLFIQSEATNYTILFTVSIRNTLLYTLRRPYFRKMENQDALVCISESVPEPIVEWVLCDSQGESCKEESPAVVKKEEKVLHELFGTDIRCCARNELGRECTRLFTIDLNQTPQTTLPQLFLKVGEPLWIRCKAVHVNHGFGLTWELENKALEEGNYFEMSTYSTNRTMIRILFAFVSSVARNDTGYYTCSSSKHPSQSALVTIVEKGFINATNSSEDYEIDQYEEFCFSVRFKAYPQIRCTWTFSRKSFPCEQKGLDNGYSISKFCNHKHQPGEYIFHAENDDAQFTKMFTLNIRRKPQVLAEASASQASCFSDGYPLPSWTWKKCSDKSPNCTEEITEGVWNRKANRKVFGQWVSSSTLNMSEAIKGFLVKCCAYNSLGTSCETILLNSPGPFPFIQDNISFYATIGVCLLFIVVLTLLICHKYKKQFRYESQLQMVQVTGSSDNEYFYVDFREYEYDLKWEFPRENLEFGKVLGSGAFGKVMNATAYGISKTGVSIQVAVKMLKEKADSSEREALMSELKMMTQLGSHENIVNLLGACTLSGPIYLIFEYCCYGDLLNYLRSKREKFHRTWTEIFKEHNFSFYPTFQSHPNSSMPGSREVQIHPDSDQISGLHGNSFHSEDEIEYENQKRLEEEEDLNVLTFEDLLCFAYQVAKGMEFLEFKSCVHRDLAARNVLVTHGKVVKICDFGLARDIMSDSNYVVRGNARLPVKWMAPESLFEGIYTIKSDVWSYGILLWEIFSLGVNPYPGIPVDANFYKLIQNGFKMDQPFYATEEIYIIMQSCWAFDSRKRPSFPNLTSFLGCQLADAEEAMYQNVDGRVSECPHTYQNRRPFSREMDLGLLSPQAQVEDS

Vascular endothelial growth factor receptor 2 (Danio rerio, UniProt Q5GIT4), sequence (Q5GIT4 whole entry): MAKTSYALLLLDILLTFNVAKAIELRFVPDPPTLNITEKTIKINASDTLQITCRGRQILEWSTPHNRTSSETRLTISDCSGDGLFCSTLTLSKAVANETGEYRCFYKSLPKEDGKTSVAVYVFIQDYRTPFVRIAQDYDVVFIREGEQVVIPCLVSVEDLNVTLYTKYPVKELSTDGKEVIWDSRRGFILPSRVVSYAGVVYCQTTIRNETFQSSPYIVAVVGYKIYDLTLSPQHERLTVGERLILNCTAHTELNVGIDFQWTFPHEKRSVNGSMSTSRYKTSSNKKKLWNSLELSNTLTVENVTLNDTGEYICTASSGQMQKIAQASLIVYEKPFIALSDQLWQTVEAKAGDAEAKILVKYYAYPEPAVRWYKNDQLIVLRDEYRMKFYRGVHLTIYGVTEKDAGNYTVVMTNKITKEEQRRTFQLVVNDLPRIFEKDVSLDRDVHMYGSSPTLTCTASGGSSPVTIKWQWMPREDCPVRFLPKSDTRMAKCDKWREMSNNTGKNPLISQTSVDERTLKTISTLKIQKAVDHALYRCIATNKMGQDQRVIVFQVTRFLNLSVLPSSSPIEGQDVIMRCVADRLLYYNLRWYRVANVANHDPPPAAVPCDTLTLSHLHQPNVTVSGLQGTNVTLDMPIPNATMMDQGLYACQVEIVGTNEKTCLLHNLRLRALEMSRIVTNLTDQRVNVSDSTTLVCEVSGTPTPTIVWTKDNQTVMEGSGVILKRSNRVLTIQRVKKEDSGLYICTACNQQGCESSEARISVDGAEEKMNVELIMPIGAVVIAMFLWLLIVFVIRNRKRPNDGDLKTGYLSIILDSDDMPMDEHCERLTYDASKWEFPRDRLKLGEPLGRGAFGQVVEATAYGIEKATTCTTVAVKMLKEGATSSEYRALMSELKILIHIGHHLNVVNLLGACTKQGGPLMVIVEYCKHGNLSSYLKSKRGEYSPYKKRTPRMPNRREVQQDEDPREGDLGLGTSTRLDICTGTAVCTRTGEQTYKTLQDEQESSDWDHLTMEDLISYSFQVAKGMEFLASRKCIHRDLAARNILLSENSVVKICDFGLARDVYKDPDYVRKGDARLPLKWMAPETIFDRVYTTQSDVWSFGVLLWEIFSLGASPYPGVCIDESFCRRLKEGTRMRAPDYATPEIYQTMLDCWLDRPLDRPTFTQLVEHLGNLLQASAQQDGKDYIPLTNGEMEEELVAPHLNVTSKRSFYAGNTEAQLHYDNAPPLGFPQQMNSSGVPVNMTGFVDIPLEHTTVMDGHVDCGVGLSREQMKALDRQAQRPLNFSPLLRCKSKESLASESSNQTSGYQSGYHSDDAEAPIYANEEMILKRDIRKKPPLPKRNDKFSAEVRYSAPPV

O=C(Nc1ccc(Oc2ncnc3n[nH]cc23)cc1)Nc1cccnc1
IC50 [1]: > 100 µM
IC50 [2]: > 10 µM

O=C(Nc1ccc(Br)cc1)Nc1ccc(Oc2ncnc3[nH]ncc23)cc1
IC50 [1]: 74.7 µM
IC50 [2]: > 10 µM

Cc1cccc(NC(=O)Nc2ccc(Oc3ncnc4[nH]ncc34)cc2)c1C
IC50 [1]: 98.8 µM
IC50 [2]: > 10 µM

CC(C)c1cccc(NC(=O)Nc2ccc(Oc3ncnc4n[nH]cc34)cc2)c1
IC50 [1]: 7.73 µM
IC50 [2]: > 10 µM

O=C(Nc1ccc(Oc2ncnc3[nH]ncc23)cc1)Nc1cccc(C(F)(F)F)c1
Kd [3]: 0.0066 µM
IC50 [1]: 1.05 µM
IC50 [2]: > 10 µM

O=C(Nc1ccc(Oc2ncnc3[nH]ncc23)cc1)Nc1ccc(C(F)(F)F)cc1Cl
IC50 [1]: 8.46 µM
IC50 [2]: > 10 µM

O=C(Nc1ccc(Oc2ncnc3[nH]ncc23)cc1)Nc1ccc(N2CCOCC2)cc1
IC50 [1]: > 100 µM
IC50 [2]: > 10 µM

O=C(Nc1ccc(Oc2ncnc3n[nH]cc23)cc1)NC1CCCCC1
IC50 [1]: > 100 µM
IC50 [2]: > 10 µM

O=C(Nc1ccc(C(F)(F)F)cc1)Nc1cccc(Oc2ncnc3[nH]ncc23)c1
IC50 [1]: > 100 µM
IC50 [2]: > 10 µM

Cn1ncc2c(Oc3ccc(NC(=O)Nc4ccc(C(F)(F)F)cc4)cc3)ncnc21
IC50 [1]: > 100 µM
IC50 [2]: > 10 µM

O=C(Nc1ccc(Oc2ncnc3n[nH]cc23)cc1)Nc1cc(C(F)(F)F)cc(C(F)(F)F)c1
IC50 [1]: 5.18 µM
IC50 [2]: > 10 µM

Cc1cccc(NC(=O)Nc2ccc(Nc3ncnc4n[nH]cc34)cc2)c1C
IC50 [1]: > 100 µM
IC50 [2]: > 10 µM

O=C(Nc1cccc(Oc2ncnc3n[nH]cc23)c1)c1ccc(C(F)(F)F)cc1
IC50 [1]: > 100 µM
IC50 [2]: > 10 µM

O=C(Nc1ccccc1)Nc1ccc(Oc2ncnc3n[nH]cc23)cc1
IC50 [1]: 20.2 µM
IC50 [2]: > 10 µM

O=C(Nc1ccc(Nc2ncnc3[nH]ncc23)cc1)Nc1ccc(C(F)(F)F)cc1
IC50 [1]: > 100 µM
IC50 [2]: > 10 µM

O=C(Cc1ccc(Br)cc1)Nc1ccc(Oc2ncnc3n[nH]cc23)cc1
IC50 [1]: 74.7 µM
IC50 [2]: > 10 µM

COc1cccc(NC(=O)Nc2ccc(Oc3ncnc4c3cnn4C)cc2)c1
IC50 [1]: > 100 µM
IC50 [2]: > 10 µM

CC(NC(=O)Nc1ccc(Nc2ncnc3[nH]ncc23)cc1)c1ccccc1 (stereo not given)
IC50 [1]: > 100 µM
IC50 [2]: > 10 µM

O=C(Nc1ccc(Oc2ncnc3n[nH]cc23)cc1)c1ccc(Br)cc1
IC50 [1]: 74.7 µM
IC50 [2]: > 10 µM

O=C(Cc1ccc(Br)cc1)Nc1cccc(Oc2ncnc3n[nH]cc23)c1
IC50 [1]: > 100 µM
IC50 [2]: > 10 µM

O=C(Nc1cccc(Oc2ncnc3[nH]ncc23)c1)c1ccc(Br)cc1
IC50 [1]: > 100 µM
IC50 [2]: > 10 µM

COc1cccc(NC(=O)Nc2ccc(Nc3ncnc4[nH]ncc34)cc2)c1
IC50 [1]: > 100 µM
IC50 [2]: > 10 µM

O=C(Nc1ccc(Oc2ncnc3[nH]ncc23)cc1)Nc1cccc(F)c1
IC50 [1]: 16.6 µM
IC50 [2]: > 10 µM

O=C(Nc1ccc(F)cc1)Nc1ccc(Oc2ncnc3[nH]ncc23)cc1
IC50 [1]: 89.4 µM
IC50 [2]: > 10 µM

O=C(Nc1ccc(Oc2ncnc3n[nH]cc23)cc1)Nc1cccc(OC(F)(F)F)c1
IC50 [1]: 17.8 µM
IC50 [2]: > 10 µM

O=C(Nc1ccc(Oc2ncnc3[nH]ncc23)cc1)Nc1ccc(C(F)(F)F)cc1
Kd [3]: 0.91 µM
IC50 [4]: 0.038 µM
IC50 [1]: 1.2 µM
IC50 [5]: 0.032 µM
IC50 [2]: > 10 µM

O=C(Nc1ccc(Br)cc1)Nc1ccc(Nc2ncnc3n[nH]cc23)cc1
IC50 [1]: > 100 µM
IC50 [2]: > 10 µM

COc1cccc(NC(=O)Nc2ccc(Oc3ncnc4n[nH]cc34)cc2)c1
IC50 [1]: 82 µM
IC50 [2]: > 10 µM

O=C(Cc1ccc(C(F)(F)F)cc1)Nc1cccc(Oc2ncnc3[nH]ncc23)c1
IC50 [1]: > 100 µM
IC50 [2]: > 10 µM

O=C(Nc1ccc(Br)cc1)Nc1cccc(Oc2ncnc3[nH]ncc23)c1
IC50 [1]: > 100 µM
IC50 [2]: > 10 µM

CNC(=O)c1cc(Oc2ccc(NC(=O)Nc3ccc(Cl)c(C(F)(F)F)c3)cc2)ccn1 [SORAFENIB]
IC50 [1]: 2.6 µM
IC50 [2]: 4.16 µM

CC(NC(=O)Nc1ccc(Oc2ncnc3n[nH]cc23)cc1)c1ccccc1 (stereo not given)
IC50 [1]: > 98.2 µM
IC50 [2]: > 10 µM

O=C(NCC1CCCCC1)Nc1ccc(Oc2ncnc3[nH]ncc23)cc1
IC50 [1]: > 100 µM
IC50 [2]: > 10 µM
